Test results published in PubChem BioAssay AID602213 (Southern Research Specialized Biocontainment Screening …, 2012).
The source made the active and inactive calls.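 The calls were made as follows: active = inhibition of 30% or more at any tested concentration; inactive = the rest.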

What follows are molecules tested against M1-family alanyl aminopeptidase PfA-M1 (Plasmodium falciparum 3D7) (assay: inhibition of malaria M1 alanyl aminopeptidase – biochemical, QFRET, H-Leu-NHMec substrate, set 2, dose response (AID 602213)). Details: recombinant PfM1AAP, H-Leu-NHMec fluorogenic cleavage.
Summary of the method: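 Material – recombinant P. falciparum M1 alanyl aminopeptidase · Amount – PfM1AAP enzyme at 5 µg/mL final · Buffer or medium – 50 mM Tris pH 7.5 with 2 mM CoCl2, 2% DMSO · Schedule – 90 min reaction at room temperature · Signal – fluorescence at 370/460 nm · Read-out basis – % inhibition of NHMec release and IC50 from 4-parameter fit (0/100 fixed)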

SMILES	IC50 [µM]
O=C(NCc1ccc(F)cc1)C1CCN(S(=O)(=O)c2ccc(Br)s2)CC1	5.05
O=C(NCc1ccc(Cl)cc1)C1CCN(S(=O)(=O)c2ccc(Br)s2)CC1	14.6
O=C(NCc1ccc2c(c1)OCO2)C1CCN(S(=O)(=O)c2ccc(Br)s2)CC1	1.54
O=C(NCc1ccccc1)C1CCN(S(=O)(=O)c2ccc(Br)s2)CC1	2.26

Same assay, conditions: recombinant PfM1AAP, H-Leu-NHMec fluorogenic cleavage; at 100 µM (top of the series)

SMILES	inhibition
CC[C@H](C)[C@H](NC(=O)c1ccc(C(C)(C)C)cc1)C(=O)NCc1ccc2c(c1)OCO2	inactive
CC[C@H](C)[C@H](NS(=O)(=O)c1ccc(Br)s1)C(=O)NCc1ccc(Cl)cc1	inactive
CC[C@H](C)[C@H](NC(=O)c1ccc(C(C)(C)C)cc1)C(=O)NCc1ccc(Cl)cc1	inactive
CC[C@H](C)[C@H](NS(=O)(=O)c1ccc(Br)s1)C(=O)NCc1ccc2c(c1)OCO2	inactive
